In ChEMBL document CHEMBL3243924, “Synthesis and biological activity of 5-fluoro- and 5-methyl-1,3-oxazine-2,6(3H)-dione” (J Med Chem, 1979):

Columns and labels:
Enterococcus faecium [1] = test: Growth inhibition of Streptococcus faecium; type: functional
Escherichia coli = test: Growth inhibition of Escherichia coli; type: functional
L1210 = test: Growth inhibition of mouse L1210 cells; type: functional
Enterococcus faecium [2] = test: Growth inhibition of Streptococcus faecium assessed as [I]/[S] for 50% growth inhibition in presence of 1 uM to 1 mM thymine; type: functional
Enterococcus faecium [3] = test: Growth inhibition of Streptococcus faecium assessed as [I]/[S] for 50% growth inhibition in presence of 1 uM to 1 mM thymidine; type: functional
Enterococcus faecium [4] = test: Growth inhibition of Streptococcus faecium assessed as inhibition index [I]/[S] for 50% growth inhibition in presence of 1 uM to 1 mM 2'-deoxyuridine; type: functional
Enterococcus faecium [5] = test: Growth inhibition of Streptococcus faecium assessed as [I]/[S] for 50% growth inhibition in presence of 1 uM to 1 mM uracil; type: functional
Enterococcus faecium [6] = test: Growth inhibition of Streptococcus faecium assessed as [I]/[S] for 50% growth inhibition in presence of 1 uM to 1 mM uridine; type: functional
Enterococcus faecium [7] = test: Growth inhibition of Streptococcus faecium assessed as [I]/[S] for 50% growth inhibition in presence of 1 uM to 1 mM 2'-deoxycytidine; type: functional
Enterococcus faecium [8] = test: Growth inhibition of Streptococcus faecium assessed as [I]/[S] for 50% growth inhibition in presence of 1 uM to 1 mM cytidine; type: functional
Enterococcus faecium [9] = test: Growth inhibition of Streptococcus faecium assessed as [I]/[S] for 50% growth inhibition in presence of 1 uM to 1 mM cytosine; type: functional
[10] = Stability of the compound in bacterial growth medium assessed as compound degradation at pH 7.2; conditions: buffer
Procedure, shortened: (§1)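 Compound held in bacterial growth medium at pH 7.2. Degradation was followed as the time-dependent decrease in UV absorbance at 306 nm.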

[11] = Stability of the compound in bacterial growth medium by UV spectra analysis; procedure, shortened: as §1
[12] = Stability of the compound in mouse […] cell growth medium assessed as compound degradation
[13] = Half life in synthetic growth medium at 37 degC
[14] = Stability of the compound in synthetic growth medium assessed as compound remaining at 37 degC after 16 hrs; type: physicochemical; conditions: read-out: Stability

| Stability [10] | Stability [11] | half-life [13] [h] | Compound | ID50 (Enterococcus faecium [1]) | ID50 (Escherichia coli) | ID50 (L1210) | Ratio (Enterococcus faecium [2]) | Ratio (Enterococcus faecium [3]) | Ratio (Enterococcus faecium [4]) | Ratio (Enterococcus faecium [5]) | Ratio (Enterococcus faecium [6]) | Ratio (Enterococcus faecium [7]) | Ratio (Enterococcus faecium [8]) | Ratio (Enterococcus faecium [9]) | Stability [12] | remaining at 16 h [14] [%] |
| --- | --- | --- | --- | --- | --- | --- | --- | --- | --- | --- | --- | --- | --- | --- | --- | --- |
| Unstable | Unstable | 4 | O=c1[nH]cc(F)c(=O)o1 | 9 ×10⁻⁸ M | 1 ×10⁻⁷ M | 1 ×10⁻⁵ M | 120 | 110 | 100 | 90 | 90 | 10 | 8 | 7 | Unstable |  |
|  |  |  | O=c1cc[nH]c(=O)o1 | 2 ×10⁻⁵ M | 4 ×10⁻⁷ M | 4 ×10⁻⁵ M |  |  |  |  |  |  |  |  |  | 15 |
|  |  |  | Cc1c[nH]c(=O)oc1=O | >1 ×10⁻⁴ M | 3 ×10⁻⁴ M | >1 ×10⁻⁴ M |  |  |  |  |  |  |  |  |  |  |
